Source: PMC9804870 (Clinical Pharmacology in Drug Development, 2022)
Each block holds one molecule with its values, some of them ahead of it.

Assays:
[1] = test system: BTK; conditions: cited from earlier work
[2] = dose range of 75–250 mg; dose‐proportional; cited from earlier work
[3] = high permeability, low solubility; reduced solubility at higher pH; cited from earlier work
[4] = Study 1; type: in vivo; conditions: human, plasma, oral, 100 mg
Summary of the method: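 Healthy subjects, four-sequence crossover: 100 mg tablet or capsule fasted (>10 h). Period 3: tablet 30 min after high-fat meal (800–1000 calories), or fasted 2 h after 20 mg PPI following PPI 20 mg BID days −3 to −1. Plasma sampled predose to 24 h. Parent and metabolite by LC-MS/MS (1–1000, 5–5000 ng/mL). t½ noncompartmental (linear up log down).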

[5] = test system: CYP3A; conditions: has been reported; ref not given; cited from earlier work
[6] = test system: gastric pH; conditions: cited from earlier work

SMILES: CC#CC(=O)NCCCC(=O)c1nc(-c2ccc(C(=O)Nc3ccccn3)cc2)c2c(N)nccn12 [ACP‐5862]
- Potency with respect to BTK inhibition, less than acalabrutinib [1]: 50%

- half-life [4]: 120 to 180 min
SMILES: CC#CC(=O)N1CCC[C@H]1c1nc(-c2ccc(C(=O)Nc3ccccn3)cc2)c2c(N)nccn12 [Acalabrutinib]
- Dose linearity of pharmacokinetics [2]: linear pharmacokinetics
- Biopharmaceutical Classification System class [3]: class II

SMILES: COCCCOc1ccnc(C[S+]([O-])c2nc3ccccc3[nH]2)c1C (stereo not shown) [Rabeprazole]
- CYP3A inhibition in vitro [5]: weak inhibitor
- Time needed to achieve maximum suppression of gastric pH [6]: 3 days

SMILES: COc1ccc2[nH]c([S+]([O-])Cc3ncc(C)c(OC)c3C)nc2c1 (stereo not shown) [omeprazole]
- Time needed to achieve maximum suppression of gastric pH [6]: 5 days
